# Laboratory results from ChEMBL document CHEMBL4020709, “4-Indolyl-N-hydroxyphenylacrylamides as potent HDAC class I and IIB inhibitors in vitro and in vivo” (Eur J Med Chem, 2017).
# The source made the active and inactive calls. The rule behind the calls is not given here.
# What was measured:
# PC-3 [1] = assay: cells; type: functional; details: Homo sapiens, PC-3, 48 h
# [2] = Inhibition of HDAC in human HeLa cell nuclear extract using […] as substrate after 30 mins by fluorescence assay; type: cell-free
# How it was run: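 HeLa nuclear extract was incubated with fluorometric HDAC substrate in assay buffer at 37°C for 30 min. Lysine developer was then added for a further 30 min at 37°C. Fluorescence was read at ex 355/em 460 nm. Negative controls lacked extract, substrate, or both.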
# MDA-MB-231 = assay: cells; type: functional; details: Homo sapiens, MDA-MB-231, 48 h
# A549 = assay: cells; type: functional; details: Homo sapiens, A549, 48 h
# ASPC1 = assay: cells; type: functional; details: Homo sapiens, ASPC1, 48 h
# Histone deacetylase 1 = Histone deacetylase 1 (Homo sapiens, UniProt Q13547); assay: Inhibition of recombinant human full length HDAC1 using Fluor-de-Lys as substrate after 60 mins by spectrofluorimetric analysis
# Sequence of Histone deacetylase 1 (Q13547 whole entry): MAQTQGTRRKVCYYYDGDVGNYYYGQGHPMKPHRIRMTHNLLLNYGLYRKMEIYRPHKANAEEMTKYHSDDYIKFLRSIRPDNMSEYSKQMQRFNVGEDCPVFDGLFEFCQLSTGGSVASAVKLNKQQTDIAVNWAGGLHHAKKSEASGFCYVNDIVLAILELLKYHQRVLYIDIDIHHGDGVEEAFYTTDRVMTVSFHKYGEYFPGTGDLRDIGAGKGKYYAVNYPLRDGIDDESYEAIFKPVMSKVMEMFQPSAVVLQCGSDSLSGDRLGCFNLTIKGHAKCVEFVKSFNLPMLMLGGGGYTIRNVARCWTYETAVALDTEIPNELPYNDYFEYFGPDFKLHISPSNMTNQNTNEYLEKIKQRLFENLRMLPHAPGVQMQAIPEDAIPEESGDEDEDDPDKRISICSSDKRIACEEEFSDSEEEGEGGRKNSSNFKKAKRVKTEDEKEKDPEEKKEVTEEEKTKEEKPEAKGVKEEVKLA
# Mus musculus [3] = assay: Effect on HDAC1 expression in nude mouse xenografted with human PC3 cells at 20 and 40 mg/kg, ip administered every other day for 18 days measured twice weekly by hematoxylin/eosin staining based immunohistochemical analysis; type: functional, organism-based
# How it was run: (§1)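 PC3 xenograft tumors were formalin-fixed and paraffin-embedded, then sectioned. Sections were deparaffinized and rehydrated, and endogenous peroxidase was quenched with 3% H2O2. Antigen retrieval used pH 9 buffer at 80°C overnight, followed by blocking with fat-free milk. Primary antibody (acetyl-histone H3, HDAC1 or HDAC2) was applied at 4°C overnight, then secondary antibody, then Mayer's hematoxylin counterstain. Separate sections received H&E staining.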
# Mus musculus [4] = assay: In-vivo inhibition of HDAC in ip dosed nude mouse xenografted with human PC3 cells assessed as upregulation of acetyl-histone 3 expression by hematoxylin/eosin staining based immunohistochemical analysis; type: functional, organism-based
# How it was run: as §1
# Histone deacetylase 4 = Histone deacetylase 4 (Homo sapiens, UniProt P56524); assay: Inhibition of recombinant human full length HDAC4 using Fluor-de-Lys as substrate after 60 mins by spectrofluorimetric analysis
# Sequence of Histone deacetylase 4 (P56524 whole entry): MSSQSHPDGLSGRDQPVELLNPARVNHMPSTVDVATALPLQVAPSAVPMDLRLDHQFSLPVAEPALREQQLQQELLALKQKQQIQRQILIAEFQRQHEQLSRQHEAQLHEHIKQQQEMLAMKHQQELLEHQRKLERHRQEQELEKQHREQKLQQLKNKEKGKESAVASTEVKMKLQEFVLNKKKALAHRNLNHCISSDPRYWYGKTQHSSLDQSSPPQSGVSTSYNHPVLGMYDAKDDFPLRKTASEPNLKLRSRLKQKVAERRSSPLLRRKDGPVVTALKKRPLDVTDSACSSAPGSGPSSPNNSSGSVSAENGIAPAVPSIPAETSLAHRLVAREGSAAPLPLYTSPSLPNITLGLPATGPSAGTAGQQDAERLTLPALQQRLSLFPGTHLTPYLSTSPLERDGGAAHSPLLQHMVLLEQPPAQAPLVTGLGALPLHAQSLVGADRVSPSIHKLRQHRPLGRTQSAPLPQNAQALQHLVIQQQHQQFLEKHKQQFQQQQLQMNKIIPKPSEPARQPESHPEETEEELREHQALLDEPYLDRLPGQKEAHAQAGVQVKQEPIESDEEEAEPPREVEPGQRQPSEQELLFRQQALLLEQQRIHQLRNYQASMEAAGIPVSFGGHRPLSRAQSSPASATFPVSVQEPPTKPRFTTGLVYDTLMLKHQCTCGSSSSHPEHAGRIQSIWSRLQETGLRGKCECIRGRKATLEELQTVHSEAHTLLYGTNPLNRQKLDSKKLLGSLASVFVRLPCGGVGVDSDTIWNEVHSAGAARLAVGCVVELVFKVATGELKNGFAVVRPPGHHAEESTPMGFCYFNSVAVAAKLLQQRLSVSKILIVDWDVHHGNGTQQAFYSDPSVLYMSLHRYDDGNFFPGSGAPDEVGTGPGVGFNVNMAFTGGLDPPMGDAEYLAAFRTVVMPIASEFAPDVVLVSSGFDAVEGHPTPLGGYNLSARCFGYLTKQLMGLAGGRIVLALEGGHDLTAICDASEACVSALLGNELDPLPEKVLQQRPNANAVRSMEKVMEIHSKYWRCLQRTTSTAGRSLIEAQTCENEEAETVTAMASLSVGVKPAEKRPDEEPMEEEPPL
# Mus musculus [5] = assay: Downregulation of HDAC2 expression in nude mouse xenografted with human PC3 cells at 40 mg/kg, ip administered every other day for 18 days measured twice weekly by hematoxylin/eosin staining based immunohistochemical analysis; type: functional, organism-based
# How it was run: as §1
# PC-3 [6] = assay: Antitumor activity against human PC3 cells xenografted in nude mouse assessed as tumor growth inhibition at 20 mg/kg, ip administered every other day for 18 days measured twice weekly; type: functional; details: PC-3, ip, 432 h, read-out: TGI
# How it was run: (§2)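 Male nude mice were implanted s.c. in the flank with PC3 cells (1 × 10^7 per mouse) mixed with Matrigel. Dosing began at a tumor size of about 100 mm³ and was given i.p. every other day for 18 days. Tumors were measured by caliper twice weekly, and volume was calculated as length × width²/2. %TGI was derived from mean tumor volume against the vehicle group, compared by one-way ANOVA.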
# Homo sapiens [7] = organism: Homo sapiens; details: at 1 µM
# Histone deacetylase 8 = molecular target: T1, Histone deacetylase 8 (Homo sapiens, UniProt Q9BY41); assay: Inhibition of recombinant human full length HDAC8 using Fluor-de-Lys as substrate after 60 mins by spectrofluorimetric analysis
# T1 sequence (Q9BY41 whole entry): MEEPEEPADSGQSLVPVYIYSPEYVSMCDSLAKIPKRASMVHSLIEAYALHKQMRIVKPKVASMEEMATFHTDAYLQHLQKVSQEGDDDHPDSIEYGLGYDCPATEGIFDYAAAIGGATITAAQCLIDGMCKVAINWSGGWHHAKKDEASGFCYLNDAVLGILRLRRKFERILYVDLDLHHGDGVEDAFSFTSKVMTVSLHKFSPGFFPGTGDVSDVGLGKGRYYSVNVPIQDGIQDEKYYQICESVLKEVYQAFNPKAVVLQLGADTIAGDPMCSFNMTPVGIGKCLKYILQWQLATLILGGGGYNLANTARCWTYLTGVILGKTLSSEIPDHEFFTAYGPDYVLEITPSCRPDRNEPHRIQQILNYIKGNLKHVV
# PC-3 [8] = assay: Antitumor activity against human PC3 cells xenografted in nude mouse assessed as reduction in tumor volume administered ip every other day for 18 days measured twice weekly; type: functional, organism-based
# How it was run: as §2
# Mus musculus [9] = assay: Toxicity in nude mouse xenografted with human PC3 cells assessed as weight loss at 20 to 40 mg/kg, ip administered every other day for 18 days; type: organism-based; details: in vivo, 432 h
# How it was run: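 Male nude mice carried s.c. PC3 flank xenografts (1 × 10^7 cells with Matrigel). They received i.p. vehicle, 20 mg/kg or 40 mg/kg every other day for 18 days, and body weight (g) was tracked over the study.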
# Histone deacetylase 2 = Histone deacetylase 2 (Homo sapiens, UniProt Q92769); assay: Inhibition of recombinant human full length HDAC2 using Fluor-de-Lys as substrate after 60 mins by spectrofluorimetric analysis
# Sequence of Histone deacetylase 2 (Q92769 whole entry): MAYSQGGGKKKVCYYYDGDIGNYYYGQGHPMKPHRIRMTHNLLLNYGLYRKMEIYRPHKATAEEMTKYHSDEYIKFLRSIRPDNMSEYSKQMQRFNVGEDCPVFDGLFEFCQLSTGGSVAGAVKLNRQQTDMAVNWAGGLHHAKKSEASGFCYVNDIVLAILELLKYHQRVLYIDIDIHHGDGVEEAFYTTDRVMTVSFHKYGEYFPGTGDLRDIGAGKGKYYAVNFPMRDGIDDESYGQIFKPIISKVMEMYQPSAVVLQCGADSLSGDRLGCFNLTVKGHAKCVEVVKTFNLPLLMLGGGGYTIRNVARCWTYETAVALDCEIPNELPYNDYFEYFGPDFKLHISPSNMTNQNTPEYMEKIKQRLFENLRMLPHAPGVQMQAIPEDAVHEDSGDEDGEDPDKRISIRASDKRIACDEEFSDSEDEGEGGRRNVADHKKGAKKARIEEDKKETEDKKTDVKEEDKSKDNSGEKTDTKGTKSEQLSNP
# PC-3 [10] = assay: Antitumor activity against human PC3 cells xenografted in nude mouse assessed as tumor growth inhibition at 40 mg/kg, ip administered every other day for 18 days measured twice weekly; type: functional; details: PC-3, ip, 432 h, read-out: TGI
# How it was run: as §2
# Homo sapiens [11] = organism: Homo sapiens; details: at 1 µM; remark: listed apart in the source
# [12] = molecular target: T2, Protein deacetylase HDAC6 (Homo sapiens, UniProt Q9UBN7); assay: Inhibition of recombinant human full length HDAC6 using Fluor-de-Lys as substrate after 60 mins by spectrofluorimetric analysis
# T2 sequence (Q9UBN7 whole entry): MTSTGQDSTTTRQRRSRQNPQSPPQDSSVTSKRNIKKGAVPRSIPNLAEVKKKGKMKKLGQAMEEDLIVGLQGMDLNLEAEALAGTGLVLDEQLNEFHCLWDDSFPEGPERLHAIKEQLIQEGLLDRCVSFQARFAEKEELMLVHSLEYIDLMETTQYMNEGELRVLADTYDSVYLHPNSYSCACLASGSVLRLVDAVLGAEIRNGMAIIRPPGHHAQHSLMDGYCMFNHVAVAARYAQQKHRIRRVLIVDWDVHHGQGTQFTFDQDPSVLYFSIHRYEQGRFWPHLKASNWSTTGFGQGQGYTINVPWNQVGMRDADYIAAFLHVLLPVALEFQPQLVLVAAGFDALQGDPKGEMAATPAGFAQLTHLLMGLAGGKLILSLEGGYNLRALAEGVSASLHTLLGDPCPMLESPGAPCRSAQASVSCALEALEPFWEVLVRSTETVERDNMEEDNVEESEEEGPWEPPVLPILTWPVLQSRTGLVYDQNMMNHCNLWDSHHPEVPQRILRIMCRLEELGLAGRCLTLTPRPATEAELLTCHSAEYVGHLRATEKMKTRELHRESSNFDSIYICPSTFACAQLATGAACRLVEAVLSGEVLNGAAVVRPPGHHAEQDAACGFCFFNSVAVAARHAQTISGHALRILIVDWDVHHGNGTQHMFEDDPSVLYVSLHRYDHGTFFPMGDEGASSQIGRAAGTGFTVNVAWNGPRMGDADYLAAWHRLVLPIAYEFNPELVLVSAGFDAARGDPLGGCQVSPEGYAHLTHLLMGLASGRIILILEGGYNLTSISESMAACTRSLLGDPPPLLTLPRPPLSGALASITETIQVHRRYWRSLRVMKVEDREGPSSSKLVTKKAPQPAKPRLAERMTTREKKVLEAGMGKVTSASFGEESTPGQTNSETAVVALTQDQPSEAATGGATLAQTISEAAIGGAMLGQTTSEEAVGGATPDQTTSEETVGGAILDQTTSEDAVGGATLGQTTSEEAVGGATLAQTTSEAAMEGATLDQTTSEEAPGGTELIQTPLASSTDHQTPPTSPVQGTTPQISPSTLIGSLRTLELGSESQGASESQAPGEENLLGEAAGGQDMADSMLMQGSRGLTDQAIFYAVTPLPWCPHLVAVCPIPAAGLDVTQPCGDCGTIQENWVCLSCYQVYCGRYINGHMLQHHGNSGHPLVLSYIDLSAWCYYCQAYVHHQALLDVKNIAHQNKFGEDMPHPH
structure (smiles),measurement,setting,value
Nc1ccccc1NC(=O)c1ccc(CNC(=O)OCc2cccnc2)cc1 [ENTINOSTAT],GI50,PC-3 [1],430 nM
same,IC50,[2],> 1000 nM
same,GI50,MDA-MB-231,1410 nM
same,GI50,A549,5760 nM
same,GI50,ASPC1,6900 nM
O=C(/C=C/c1ccc(S(=O)(=O)NCc2cccc3[nH]ccc23)cc1)NO,GI50,PC-3 [1],860 nM
same,IC50,[2],7.17 nM
same,GI50,MDA-MB-231,3550 nM
same,GI50,A549,1650 nM
same,GI50,ASPC1,4560 nM
O=C(/C=C/c1cccc(S(=O)(=O)NCCc2ccc3[nH]ccc3c2)c1)NO,GI50,PC-3 [1],330 nM
same,IC50,[2],52.2 nM
same,GI50,MDA-MB-231,2470 nM
same,GI50,A549,820 nM
same,GI50,ASPC1,2780 nM
O=C(/C=C/c1ccc(S(=O)(=O)NCCc2cccc3[nH]ccc23)cc1)NO,IC50,Histone deacetylase 1,1.28 nM
same,Activity,Mus musculus [3],inactive
same,Activity,Mus musculus [4],Dose-dependent effect
same,IC50,Histone deacetylase 4,> 100 nM
same,Activity,Mus musculus [5],Active
same,inhibition in vivo at 20 mg/kg,PC-3 [6],51.6%
same,inhibition,Homo sapiens [7],Active
same,GI50,PC-3 [1],140 nM
same,IC50,Histone deacetylase 8,> 100 nM
same,Activity,PC-3 [8],Dose-dependent effect
same,IC50,[2],8.56 nM
same,GI50,MDA-MB-231,320 nM
same,Activity,Mus musculus [9],Non-Toxic
same,IC50,Histone deacetylase 2,0.9 nM
same,GI50,A549,250 nM
same,inhibition in vivo at 40 mg/kg,PC-3 [10],62.2%
same,inhibition,Homo sapiens [11],Active
same,IC50,[12],8.32 nM
same,GI50,ASPC1,240 nM
O=C(/C=C/c1ccc(S(=O)(=O)NCCc2ccc3[nH]ccc3c2)cc1)NO,GI50,PC-3 [1],310 nM
same,IC50,[2],76.1 nM
same,GI50,MDA-MB-231,9910 nM
same,GI50,A549,600 nM
same,GI50,ASPC1,3970 nM
O=C(/C=C/c1cccc(S(=O)(=O)Nc2ccccc2)c1)NO [BELINOSTAT],IC50,Histone deacetylase 4,> 1000 nM
same,GI50,PC-3 [1],310 nM
same,IC50,[2],81 nM
same,GI50,MDA-MB-231,280 nM
same,GI50,A549,230 nM
same,GI50,ASPC1,650 nM
Cn1ccc2c(CCNS(=O)(=O)c3ccc(/C=C/C(=O)NO)cc3)cccc21,IC50,Histone deacetylase 1,1.34 nM
same,IC50,Histone deacetylase 4,> 100 nM
same,GI50,PC-3 [1],150 nM
same,IC50,Histone deacetylase 8,> 100 nM
same,IC50,[2],14.3 nM
same,GI50,MDA-MB-231,80 nM
same,IC50,Histone deacetylase 2,0.53 nM
same,GI50,A549,250 nM
same,IC50,[12],6.8 nM
same,GI50,ASPC1,160 nM
O=C(CCCCCCC(=O)Nc1ccccc1)NO [VORINOSTAT],IC50,[2],131 nM
O=C(/C=C/c1cccc(S(=O)(=O)NCCc2cccc3[nH]ccc23)c1)NO,GI50,PC-3 [1],310 nM
same,IC50,[2],30.4 nM
same,GI50,MDA-MB-231,2060 nM
same,GI50,A549,870 nM
same,GI50,ASPC1,3850 nM
O=C(/C=C/c1ccc(S(=O)(=O)Nc2cccc3[nH]ccc23)cc1)NO,GI50,PC-3 [1],3490 nM
same,IC50,[2],> 1000 nM
same,GI50,MDA-MB-231,> 10000 nM
same,GI50,A549,> 10000 nM
same,GI50,ASPC1,> 10000 nM
COc1ccc(S(=O)(=O)n2ccc3c(CCNS(=O)(=O)c4ccc(/C=C/C(=O)NO)cc4)cccc32)cc1,GI50,PC-3 [1],2880 nM
same,IC50,[2],60 nM
same,GI50,MDA-MB-231,5850 nM
same,GI50,A549,4350 nM
same,GI50,ASPC1,12500 nM
